Screening results from PubChem.
This excerpt belongs to a sample that is enriched for hits.
CHOP inhibitor: CHOP inhibition in unfolded protein response; 220,000 tested, 3.8% active; inhibition, % at 10 µM; AID 2732; CHO-K1 CHOP-promoter luciferase, tunicamycin-induced, 15-18 h;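 active means compounds that reduced the stress-induced luciferase reporter signal by more than about 70% of percent inhibition, limit read from the data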
Lmaj promast: Leishmania major promastigote growth inhibition; Leishmania major promastigotes, resazurin fluorescence viability; inhibition, % at 10 µM; 200,000 tested, 9% active; in the data active means inhibition above about 50%;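 further: promastigotes grown with compound for 44 hours at 28 °C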
T cruzi inh: blocks replication of Trypanosoma cruzi; 300,000 tested, 1.4% active; T. cruzi beta-gal in NIH3T3, luminescence, 90 h; inhibition, % (test concentration not listed);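 active means mean inhibition across valid replicates above about 55%, limit read from the data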;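 further: signal also drops with host cell toxicity which is not excluded here; higher percent means less beta-gal luminescence so fewer parasites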
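Incubation – ≥90 h infection period, 3 h prior cell attachment · System – NIH/3T3 fibroblasts plus reporter T. cruzi · Doses – compound pinned at 50 nL/well, DMSO · Read-out basis – percent inhibition of parasite-derived β-gal signal · Signal – luminescent β-galactosidase signal after 60 min lysis · Also added – 5000 T. cruzi trypomastigotes/well · Medium – Low-serum DMEM with 2% FBS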
CHOP UPR activ: apoptotic UPR (CHOP) activation; activation, % at 10 µM; CHO-CHOP luciferase reporter, luminescence; percent of tunicamycin response over DMSO baseline; AID 449763; 330,000 tested, 0.34% active;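 active means at 10 µM dose, activation of 40% or more, normalized to positive control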
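assay system = CHO CHOP reporter cells | amount = 500 CHO-CHOP cells per well | buffer or medium = F12 with 10% FBS | incubation = 16-18 h cell attachment, then 6 h compound exposure, 37 °C | detection = luminescence read with Steady-Glo | read-out = percent activation relative to tunicamycin control | controls = tunicamycin high control, DMSO low control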
XBP1 UPR activ: activators of adaptive arm of unfolded protein response (XBP1); CHO-XBP1 luciferase reporter, IRE1-XBP1 UPR activation, luminescence; percent of tunicamycin response, DMSO as zero; 330,000 tested, 0.33% active; activation, % at 20 µM;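 active means versus positive control, 20 µM dose yields 30% or more activation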
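Material: IRE1-XBP1 luciferase reporter CHO line / Quantity: one thousand reporter cells per well / Buffer or medium: F12 with 10% serum / Compound: 20 µM single concentration, DMSO 1% / Times: 6 h treatment, 37 °C / Detection: Steady-Glo luciferase glow luminescence, 10 min after reagent addition / Benchmarks: tunicamycin high, DMSO low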
Dynein cargo inh: dynein cargo transport inhibition; AID 1381; 220,000 tested, 0.47% active; z-score, hits read low; 3617.4 mouse cells, GR-EGFP nuclear translocation imaging; test concentration mostly 20 µM; stimulated with dexamethasone, 1 µM; active compounds read low;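 active means plate z-score of nuclear minus cytoplasmic receptor signal below a set negative limit, without overly bright fluorescence or cell loss, cut at about -3.5 in these data, passing the limit was not always enough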;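 further: z-score of nuclear minus cytoplasmic ring GR-EGFP intensity difference per well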
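Schedule: 48 h induction, then 1 h compound, then 30 min agonist, 37 °C. Buffer or medium: tetracycline-free induction medium containing charcoal-stripped FBS. Reagent: 1.0 µM final dexamethasone stimulus. Evaluation: nuclear versus cytoplasmic GR-EGFP signal, averaged per well. Signal: high-content fluorescence imaging after fixation.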
Hits are given with their value; – = inactive; · = no result shown.

SMILES | CHOP inhibitor | Lmaj promast | T cruzi inh | CHOP UPR activ | XBP1 UPR activ | Dynein cargo inh
CCOC(=O)c1c(NC(=O)C2=C(C)NC(=S)NC2c2ccc(C)cc2)sc(C)c1C (stereo not drawn) | 74.0 | 80.6 | – | – | – | –
CC(C)=C1C2CCC1C(C(=O)NCc1ccccc1)C2C(=O)O (stereo not drawn) | 82.2 | – | – | – | – | –
COc1cc(/C=N/NC(=O)c2ccncc2)ccc1OC(=O)c1cc(OC)c(OC)c(OC)c1 | · | · | – | – | – | ·
CC(=O)Nc1ccc(OS(=O)(=O)c2ccc([N+](=O)[O-])cc2)cc1 | – | – | 71.2 | – | – | –
Cc1cc(C)c(C)c(N=Nc2nc3ccccc3n2C)c1C | – | – | – | – | – | –
CCOc1ccccc1C(=O)N/N=C/c1cccc2cccnc12 | – | – | – | – | – | –
O=C(N/N=C/c1cc(Cl)ccc1O)c1ccncc1 | 72.5 | · | – | – | – | –
CCN1C(=O)[C@H]2[C@@H](c3ccc(-c4ccc(C(C)=O)cc4)c(OC)c3)N[C@@](Cc3ccccc3)(C(=O)OC)[C@H]2C1=O | · | · | – | – | – | ·
Cc1cccc(NC(=O)C2(c3cccs3)CCOCC2)n1 | – | – | – | – | – | –
COc1ccc(/C=C(/NC(=O)c2ccc(OC)c(OC)c2)C(=O)NCCCn2ccnc2)cc1 | · | · | – | – | – | ·
O=C(O)/C=C/c1ccc([N+](=O)[O-])o1 | – | – | – | – | – | –
CCCCOc1ccccc1C1C(C(=O)OC)=CN(CC)C=C1C(=O)OC | – | 61 | – | – | – | –
CCOC(=O)N1CCN(C(=O)c2cn(C)c3ccc(S(=O)(=O)N(C)C4CCCCC4)cc3c2=O)CC1 | · | · | – | – | – | ·
CC1(c2ccc([N+](=O)[O-])cc2)CC(C)(C)N(C(=O)c2ccccc2)c2ccccc21 (stereo not drawn) | 81 | – | – | · | · | –
CC1=C(C(=O)Nc2ccccc2)C(c2cccnc2)n2nc(-c3cccnc3)nc2N1 (stereo not drawn) | – | – | – | – | – | –
O=C(O)[C@H]1CCCC[C@H]1C(=O)Nc1ccc(S(=O)(=O)N2CCOCC2)cc1 | · | · | – | – | – | ·
O=C(N/N=C/c1ccccn1)c1cccc([N+](=O)[O-])c1 | – | 77.3 | – | – | – | –
CC(=O)N/C(=N/c1nc(C)cc(C)n1)Nc1ccc(NC(C)=O)cc1 | – | – | – | – | – | –
Cn1c(-c2ccc3c(c2)OCO3)cnc1NC(=O)CCC(=O)NCCc1ccccc1 | – | – | – | – | – | –
Cc1cccc(C)c1NC(=O)CN(C)C(=O)C1CC(=O)N(c2cccc3ccccc23)C1 (stereo not drawn) | · | · | · | – | – | ·
Cc1cc(/N=C/C=C2\N(C)c3ccccc3C2(C)C)n(CCC#N)n1 | – | 101 | – | – | – | –
CCOC(=O)c1ccc2c(c1)n(CC)c(/C=C/N(C)c1ccccc1)[n+]2CC | – | 100 | – | – | – | –
O=[N+]([O-])c1cc(C(F)(F)F)ccc1N1CCCNCC1 | – | 78.7 | – | – | – | –
CS(=O)(=O)N1CCc2cc(-c3csc(NC(=O)C(c4ccccc4)c4ccccc4)n3)ccc21 | – | 93.8 | 60.8 | – | – | –
C=CCNc1nc(N)c(C(=O)Nc2cc(C)on2)s1 | – | – | – | – | – | –
SMILES | CHOP inhibitor | Lmaj promast | T cruzi inh | CHOP UPR activ | XBP1 UPR activ | Dynein cargo inh
CCC(C)NCCCOc1ccc(C)cc1OC (stereo not drawn) | – | – | – | – | – | –
O=c1c(-c2ccccc2)c1-c1ccccc1 | – | · | – | 58 | – | ·
COc1ccc(-c2cc3ccccc3n2CC(O)CN2CCC(C)CC2)cc1 (stereo not drawn) | – | 87 | – | – | – | –
CCc1nc(SCC(=O)Nc2c(C)nn(C)c2C)c2cnn(-c3ccccc3)c2n1 | 90 | – | – | · | · | –
CCCOC(=O)N[C@@H]1C(=O)N2C(C(=O)OCCC)=C(C)CS[C@H]12 | · | · | – | – | – | ·
C=CCOc1c(Br)cc(CNCCCN2CCOCC2)cc1OC | · | · | 58 | – | – | ·
COc1cccc(/C=N/NC(=O)C(=O)Nc2ccccc2OC(F)(F)C(F)F)c1 | – | – | – | – | – | –
CCC(C)Sc1ccc([C@@H]2[C@@H]3C(=O)N(C)C(=O)[C@@H]3[C@]3(C(=O)OC)CCCCN23)cc1 (stereo partly drawn) | · | · | – | – | – | ·
CCc1cccc(C)c1NC(=O)COC(=O)c1c2c(nc3ccccc13)/C(=C\c1cccs1)CCC2 | – | – | 59 | – | – | –
Cc1ccc(N2C(=S)N=C(Nc3ccccc3C)C23CCOC(C)(C)C3)cc1 (stereo not drawn) | 84 | – | – | – | – | –
CN(C)c1ccc(/C=C/C(=O)c2ccc3c(c2)OCCO3)cc1[N+](=O)[O-] | – | 92.1 | – | – | – | –
COc1ccc(/C=N/Nc2ncnc3c2[nH]c2ccccc23)c(OC)c1OC | – | 65.8 | – | – | – | –
CCOC(=O)C1=C(NC(=S)NC(=O)c2ccccc2)c2ccccc2CC1(C)CC (stereo not drawn) | – | – | – | – | – | –
CCOc1ccc2c(c1)C(C)=CC(C)(C)N2S(=O)(=O)c1ccc(NC(C)=O)cc1 | · | · | 55.2 | – | – | ·
O=[N+]([O-])c1ccc(N/N=C/c2sc(N3CCOCC3)nc2-c2ccccc2)c(S(=O)(=O)Nc2ccccc2Cl)c1 | 85 | 70 | · | · | · | –
Cc1cccc(NC(=S)N2CCC(N(C)CC3CCCO3)CC2)c1 (stereo not drawn) | – | 86 | – | – | – | –
COc1ccc(CCNC(=O)Nc2cccs2)c(OC)c1 | · | · | – | – | – | ·
Clc1cccc(NCc2nnc(SCc3ccccc3)o2)c1 | 71 | – | – | – | – | –
CCCC(=O)c1ccc(N2CCN(C(=O)c3ccc(Br)cc3)CC2)c(F)c1 | 73 | – | – | – | – | –
Cc1cc(NCCCN2CCOCC2)n2ncc(-c3ccc(Cl)cc3)c2n1 | – | 99.0 | – | – | – | –
CCOc1ccc(N/C(=N/c2nc(C)cc(C)n2)NC(C)=O)cc1 | – | · | – | – | – | –
COc1ccc(CCNC(=S)Nc2cccc3ccccc23)cc1 | – | 85 | – | – | – | –
CC(Oc1ccc(Cl)cc1Cl)C(=O)NCCCN1CCOCC1 (stereo not drawn) | – | 90 | – | – | – | –
CC1=CC(C)(C)Nc2ccc(OC(=O)C(Cc3ccccc3)N3C(=O)c4ccccc4C3=O)cc21 (stereo not drawn) | – | 99 | – | – | – | –
Cc1ccc(S(=O)(=O)NCc2ccc(C(=O)NCCCN3CCC(Cc4ccccc4)CC3)cc2)cc1 | – | 96 | – | – | – | –
COC(=O)c1sccc1N/N=C/c1cccc(OC)c1O | 83 | – | – | – | – | –
CCOC(=O)C1=C(C)NC(C)=C(C(=O)OC)C1c1cccc([N+](=O)[O-])c1 (stereo not drawn) | – | – | – | – | – | –
